Screening data deposited in PubChem BioAssay by several laboratories.
This excerpt belongs to a sample that is enriched for hits.
NALP1 yeast inh = NALP1 inhibition; S. cerevisiae NALP1/ASC/caspase-1 growth, X-gal OD620, 72 h; actives 0.61% (n = 280,000); inhibition, % at 10 µM; in the data active = inhibition mostly above about 24%, no sharp cut-off; inactive = mostly below about 32%
L major viab = Leishmania major promastigote growth inhibition; Leishmania major promastigotes, resazurin fluorescence viability; inhibition, % at 10 µM; actives 9% (n = 200,000); AID 1063; in the data active = inhibition above about 50%;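 also: promastigotes grown with compound for 44 hours at 28 °C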
NALP3 yeast inh = blocks the NALP3 inflammasome reconstituted in yeast; inhibition, % at 10 µM; Yeast reconstituted NLRP3/ASC/caspase-1, beta-gal luminescence, 24 h; actives 0.39% (n = 330,000);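 active = inhibition of 50% or more; inactive = inhibition below 50%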;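 also: plate controls were induced DMSO wells for no effect and uninduced yeast grown without galactose for full effect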
PolyA inhibitor = inhibitors of polyadenylation in S. cerevisiae; activity score, % at 12 µM; actives 0.02% (n = 300,000); AID 1875; S. cerevisiae SKY197-pL101 polyadenylation reporter, beta-gal luminescence; efflux-impaired pdr1/pdr3 knockout yeast; score 100 = 6 SD above DMSO;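 active = lowest replicate activity score at least 50, where 100 means six control SD above control mean; inconclusive = lowest score under 50 but half or more replicates reach 50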;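 also: yeast exposed to compound for 9 h at 30 °C; higher score means more reporter readthrough which indicates perturbed polyadenylation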
T cruzi inh = blocks replication of Trypanosoma cruzi. T. cruzi beta-gal in NIH3T3, luminescence, 90 h. actives 1.4% (n = 300,000). inhibition, % (test concentration not listed);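 active = mean inhibition across valid replicates above about 55%, limit read from the data; inconclusive = mean below that limit but half or more replicates reach it; inactive = mean below it, under half of replicates reach it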;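 also: signal also drops with host cell toxicity which is not excluded here; 0% = plate median of DMSO wells and 100% = zero luminescence signal; higher percent means less beta-gal luminescence so fewer parasites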
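assay system = mouse NIH/3T3 fibroblasts infected with β-gal-expressing T. cruzi Tulahuen C4 | input = 5,000 NIH/3T3 host cells per well | buffer or medium = DMEM plus 2% FBS | timing = 3 h host attachment, then at least 90 h co-culture | measured by = GalScreen luminescence, 60 min | evaluation = luminescence reflecting intracellular parasite burden, expressed as percent inhibition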
Calb FLC = C. albicans growth modulation with fluconazole | C. albicans CaCi-2 + fluconazole, Alamar Blue growth, 48 h | growth inhibition, % (concentration not given with the values) | actives 0.57% (n = 300,000) | AID 1979;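 active = growth inhibition above about 58% in most replicates, limit read from the data, passing the limit was not always enough; inconclusive = exactly half the replicates above a set limit; inactive = most replicates below a set limit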;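 also: all wells also contain fluconazole at 8 µg/ml as a sub-toxic cotreatment; 0% = median of DMSO wells and 100% = median of geldanamycin control wells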
Numbers without * were called inactive; ? = inconclusive; nt = no result given.

SMILES	NALP1 yeast inh	L major viab	NALP3 yeast inh	PolyA inhibitor	T cruzi inh	Calb FLC
CC(/C=C1\NC(=S)NC1=O)=C\c1ccccc1	10.1	nt	17.7	-3.1	-2.1	-2.4
CC(=O)Nc1ccc(Nc2cc(C)nc3c(-c4ccc(Cl)cc4)cnn23)cc1	31.9	79.1*	25.9	-63.4	34.3	0.4
Cc1ccc(N/N=C(\C#N)C(=N)N2CCCCC2)cc1	-9.9	nt	23.2	-5.5	8.1	1.0
COCCNC(=O)NC12CC3CC(CC(C3)C1)C2	9.1	12.3	-3.9	5.5	-15.9	94.5*
CN1CCCN(C(c2ccccc2)c2ccc(Cl)cc2)CC1 (stereo not given)	34.0	98.7*	43.4	9.6	27.1	nt
COc1cccc(CN2CCC(N(CCc3ccccc3)Cc3ccccc3)CC2)c1OC	25.3	99.2*	19.0	-5.4	25.3	-19.4
Cc1c(NC(=O)C(C)OC(=O)c2cccnc2Cl)c(=O)n(-c2ccccc2)n1C (stereo not given)	nt	nt	2.1	nt	nt	nt
CCCn1c(=O)n(C)c(=O)c2c(SCC(=O)NC34CC5CC(CC(C5)C3)C4)nc(CC(C)C)nc21	19.8	38.9	2.0	4.4	69.3*	-5.2
Cc1cc(Cl)c(S(=O)(=O)Nc2cc(S(=O)(=O)N3CCOCC3)ccc2F)cc1OCC(N)=O	4.7	-2.6	-5.1	-1.8	0.2	-16.6
CCN(CC)CCCN1C(=O)CSC1c1ccc([N+](=O)[O-])cc1 (stereo not given)	-2.5	75.8*	8.4	6.4	8.8	-12.1
COc1cccc(CN(C)C(=O)C2CCN(S(=O)(=O)c3cccs3)CC2)c1OC	nt	nt	17.1	nt	nt	nt
CCc1cccc(NS(=O)(=O)c2ccc3c(c2)NC(=O)CC(=O)N3)c1	35.9*	15.2	6.2	22.3	-15.6	1.5
Nc1cnn(Cc2ccccc2F)c1	1.1	100.2*	7.5	-11.8	10.5	18.2
CCOc1cc2[nH]c(=O)n(CCCC(=O)N(C)Cc3ccccc3)c(=O)c2cc1OCC	-9.0	-3.1	9.5	-13.6	7.4	3.3
CCOC(=O)C1(CCOc2ccccc2)CCN(Cc2ccc(NC(C)=O)cc2)CC1	4.5	86.7*	14.3	13.1	2.8	-35.0
CC(C)Cc1cc(CN2CCCC(CO)(Cc3cccc(Cl)c3)C2)[nH]n1 (stereo not given)	13.2	68.0*	8.9	10.4	37.5	-3.2
COc1ccccc1CCNC(=O)c1cc(-c2ccccn2)nc2ccc(Br)cc12	-32.1	10.6	0.1	4.9	2.7	-3.3
COc1ccc(CN2CCNC(=O)C2CC(=O)NCC2CCOCC2)c(F)c1 (stereo not given)	13.1	nt	1.9	0.0	-14.9	1.3
N#C/C(=C/c1ccc(N2CCCCC2)cc1)c1cccc(F)c1	19.9	99.0*	8.4	1.1	15.2	-6.1
CCC(=O)c1cn(CC(=O)Nc2ccc(OC)cc2)c2ccccc12	16.6	nt	14.4	-17.6	-13.5	-1.3
CCN1C(=O)C2(C(C#N)=C(N)Oc3c2c(C)nn3-c2ccccc2)c2ccccc21 (stereo not given)	11.3	85.5*	0.3	-21.1	3.8	6.4
N#CCCn1cc(/C=N/NC(N)=S)c(-c2ccccc2)n1	-15.4	2.8	20.7	9.3	-9.6	-6.8
O=C(NCCCCc1ccccc1)c1ccccc1	-4.0	-3.0	36.9	-1.2	3.6	-6.8
Oc1ccc(-c2n[nH]c(=S)n2-c2ccc3c(c2)OCCO3)cc1	nt	0.1	16.2	5.4	-3.4	-27.9
O=C(CSCCO)Nc1ccc([N+](=O)[O-])cc1	2.4	-6.5	3.9	7.2	-10.9	-4.7
SMILES	NALP1 yeast inh	L major viab	NALP3 yeast inh	PolyA inhibitor	T cruzi inh	Calb FLC
CCN1CCN(c2cc(C)c3cc(NC(=S)N4CCCC4)ccc3n2)CC1	-4.1	5.2	0.8	3.3	-6.4	-7.9
CCOc1cnc(C(=O)NNC(=O)C(Br)C(C)C)o1 (stereo not given)	10.4	-2.6	11.0	3.5	-1.9	24.6
CC(C)[C@@H](C(=O)OCC(=O)Nc1ccc2c(c1)OCO2)N1C(=O)c2ccccc2C1=O	-4.8	82.0*	3.0	-14.2	-0.5	-26.4
CCC(=O)N1CCN(c2cc(N3CCN(C)CC3)c(F)cc2[N+](=O)[O-])CC1	32.2	37.8	8.9	-1.1	69.0*	0.5
O=C(Nc1nnc(-c2cccs2)o1)c1cccc(F)c1	nt	93.6*	18.7	10.7	26.2	87.5*
Cc1cc(NC(=O)Nc2cccc(C(F)(F)F)c2)n(C)n1	31.7*	-10.7	6.9	-1.0	-24.3	1.5
CCOc1cc(NC(=S)NCCCN2CCOCC2)c(OCC)cc1NC(=O)c1cccc(F)c1	11.8	0.9	0.7	nt	nt	-7.8
O=C(OCc1nc2ccc(Cl)cc2n1CCO)c1ccc(O)cc1	23.8	53.8*	-5.1	15.6	-2.8	-28.7
O=C(Cn1cnc2ccccc2c1=O)NCCC(=O)Nc1ccc2c(c1)OCO2	12.1	1.8	-0.2	-5.0	-7.2	-9.8
Nc1nc2n(n1)C(c1cccs1)CC(c1ccc(Br)cc1)N2 (stereo not given)	-4.0	-2.1	40.0	-72.9	74.2*	-0.1
CC(C)CNS(=O)(=O)c1cc2c3c(c1)CC(=O)N3CCC2	-14.5	nt	-2.4	7.5	-7.9	-11.3
CC(Sc1ccc(Cl)cc1)C(=O)Nc1ccc2c(c1)OCO2 (stereo not given)	-4.2	1.0	17.0	8.7	-5.5	-69.5
N#CCC(=O)Nc1ccc(C(=O)OC(C(=O)Nc2cc(C(F)(F)F)ccc2Cl)c2ccccc2)cc1 (stereo not given)	nt	nt	25.3	-21.3	2.7	nt
O=C(NNc1c2ccccc2nc2ccccc12)c1ccccc1Cl	14.4	nt	29.7	-1.2	37.6	7.6
O=C(Nc1ncc(Cc2cc(Cl)ccc2Cl)s1)c1ccc([N+](=O)[O-])cc1	2.8	-2.5	4.9	-2.3	57.1*	-2.2
O=C(Nc1nnc(-c2cccs2)o1)c1cccc(Oc2ccccc2)c1	38.2*	52.0*	30.2	nt	nt	nt
C/C(N)=C(/C#N)C(=O)COC(=O)C(c1ccccc1)c1ccccc1	3.0	73.0*	-14.3	-2.9	-4.6	-12.5
CCCC(=O)Nc1nc2ccc(OC)cc2s1	nt	1.0	11.5	-5.7	5.1	-1.2
CCC1(C)NC(=O)N(/N=C/c2ccc(C)s2)C1=O (stereo not given)	14.6	nt	-11.5	0.3	-9.7	-4.3
Cn1c2ccccc2c(=O)c2c(=O)n(Cc3ccco3)c(-c3ccc(Cl)cc3Cl)nc21	6.9	nt	25.9	22.9	63.8*	33.4
